Assay results from paper PMC3798158 (Journal of medicinal chemistry, 2013).
“Also recorded” adds a separate entry of the source. Structures can show the parent of a compound that is named as a salt. Where two headings read alike, the source gives them in different places.

What was measured:
[1] = cited from earlier work; for t1/2 of HNO release: neutral conditions
GAPDH = GAPDH (Oryctolagus cuniculus, UniProt P46406); experiment: High resolution LC-MS of structural modifications of GAPDH tryptic peptides; design: species or system rabbit; settings: for Products, GAPDH tryptic peptide I143–K159 (Cys 149, Cys 153) / Products, GAPDH tryptic peptide V232–R245 (Cys 244): LC-MS after trypsin digest, 10 eq. where printed; for Product at Cys 281 of GAPDH (peptide G269–K306): mass spectrometric data extraction from reaction mixture
Sequence of GAPDH (P46406 whole entry): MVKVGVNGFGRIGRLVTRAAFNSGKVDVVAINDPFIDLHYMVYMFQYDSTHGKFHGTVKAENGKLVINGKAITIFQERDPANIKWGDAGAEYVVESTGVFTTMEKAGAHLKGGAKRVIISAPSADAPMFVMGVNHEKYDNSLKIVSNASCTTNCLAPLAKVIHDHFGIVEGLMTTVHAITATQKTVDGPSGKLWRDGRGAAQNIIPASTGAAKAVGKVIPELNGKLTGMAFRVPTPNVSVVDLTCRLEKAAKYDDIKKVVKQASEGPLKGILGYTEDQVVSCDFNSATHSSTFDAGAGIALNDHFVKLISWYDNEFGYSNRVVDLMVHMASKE
In short: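 Rabbit muscle GAPDH was incubated with test compound (10 equiv), then trypsin-digested at 20:1 (w/w, monomer:trypsin), 37 °C, 12−16 h, in 50 mM Tris-HCl, and quenched by freezing at −20 °C. Positive-ion Orbitrap, resolution 60000; Cys-peptide modifications were assigned by m/z.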

rabbit muscle GAPDH [2] = molecular target: T1, rabbit muscle GAPDH (Oryctolagus cuniculus, UniProt P46406); experiment: Reversibility of GAPDH inhibition by DTT; assay type: biochemical; settings: for GAPDH enzyme activity after treatment / GAPDH enzyme activity restored after DTT incubation: 1 μM compound, 60 min; for GAPDH enzyme activity restored after DTT incubation: then DTT
T1 sequence (P46406 whole entry): as above

AhpC C165S = AhpC C165S (Salmonella typhimurium, UniProt P0A251, C166S); settings: LC-MS after Asp-N digest, 10 eq. where printed
rabbit muscle GAPDH [3] = molecular target: T1, rabbit muscle GAPDH; experiment: In vitro inhibition of GAPDH; assay type: biochemical; settings: for GAPDH inhibition (in words): incubation of GAPDH
STAT3 = settings: similar to AS; cited from earlier work
myofilament = settings: sensitizing myofilament responsiveness to calcium; cited from earlier work
[4] = Stopped-flow UV-vis kinetic decomposition; assay type: physicochemical; settings: compared with AS

For Sodium trioxidinitrate [AS], the “rate constant of decomposition to HNO and nitrite” value ([1]; pH 7, 37 °C) is given as 0.005 s⁻¹, the “Products, GAPDH tryptic peptide I143–K159 (Cys 149, Cys 153)” value (shortened to “Products … (Cys 149, Cys 153)”) (GAPDH) is given as “Internal disulfide; RSSR” and the “Products, GAPDH tryptic peptide V232–R245 (Cys 244)” value (“Products … (Cys 244)” for short) (GAPDH; listed as 14N AS) is given as “Sulfinamide; also recorded: Sulfinic acid”. For the same compound, the “Product at Cys 281 of GAPDH (peptide G269–K306)” value (GAPDH) was “sulfinamide”, the “GAPDH enzyme activity after treatment” value (rabbit muscle GAPDH [2]) was 23 % of control and the “GAPDH enzyme activity restored after DTT incubation” value (rabbit muscle GAPDH [2]) was 51 % of control. The “Products, C165S AhpC Asp-N peptide D41–G51 (Cys 46)” value (shortened to “Products … (Cys 46)”) (AhpC C165S; listed as 14N AS) was “Sulfinamide; also recorded: Sulfinic acid”.

With `O=Nc1ccccc1` [Nitrosobenzene, nitrosobenzene] the “Products … (Cys 244)” value (GAPDH) was “Sulfinic acid”, the IC50 (rabbit muscle GAPDH [3]) was 230 nM and the “Products … (Cys 46)” value (AhpC C165S) was “Sulfinic acid”.

For `CC(C)(C)C(=O)OC1(N=O)CCCCC1` [compound 2, 1-nitrosocyclohexyl pivalate], the “t1/2 of HNO release” value [1] is listed as 37.8 h, the “effect on STAT3 activation” value (STAT3) is listed as “blocks STAT3 activation” and the “effect on myocardial contractility” value (myofilament) is listed as “no effect”. The “Products … (Cys 149, Cys 153)” value (GAPDH) was “Internal disulfide; RSSR”, the “Products … (Cys 244)” value (GAPDH) was “Sulfinic acid” and the “Products … (Cys 46)” value (AhpC C165S) was “Sulfinic acid”.

With “Diethylammonium-1- (N,N-diethylamino) diazen-1-ium- 1,2-diolate [DEANO]” the “Products … (Cys 244)” value (GAPDH) was “Nitrosylated product” and the “GAPDH inhibition (in words)” value (rabbit muscle GAPDH [3]) was “inhibition of enzyme activity”.

For `N[C@@H](CCC(=O)N[C@@H](CSN=O)C(=O)NCC(=O)O)C(=O)O` [GSNO, S-nitrosoglutathione], the “Products … (Cys 244)” value (GAPDH) was “Nitrosylated product”, the “GAPDH inhibition (in words)” value (rabbit muscle GAPDH [3]) was “inhibition of enzyme activity” and the “DTT reversibility of GAPDH inhibition (in words)” value (rabbit muscle GAPDH [2]) was “completely DTT reversible”. The “Products … (Cys 46)” value (AhpC C165S) was “Nitrosylated Product”.

In the case of `O=S(=O)(NO)c1ccccc1Br` [o-Bromo-Piloty’s Acid], the “Products … (Cys 149, Cys 153)” value (GAPDH) is reported as “Internal disulfide; RSSR”, the “Products … (Cys 244)” value (GAPDH) is reported as “Sulfinamide; also recorded: Sulfinic acid” and the “Products … (Cys 46)” value (AhpC C165S) is reported as “Sulfinamide; also recorded: Sulfinic acid”.

For `O=NC1(OC(=O)C(F)(F)F)CCCCC1` [compound 3, 1-Nitrosocyclohexyl trifluoroacetate], the “Products … (Cys 149, Cys 153)” value (GAPDH) was “Internal disulfide; RSSR”, the “Products … (Cys 244)” value (GAPDH) was “Sulfinamide,; also recorded: Sulfinic acid” and the “HNO release rate relative to AS” value [4] was “over 1000 times faster”.

For `CC(=O)OC1(N=O)CCCCC1` [compound 1, 1-Nitrosocyclohexyl acetate], the “t1/2 of HNO release” value [1] is given as 13.3 h, the “effect on myocardial contractility” value (myofilament) is given as “enhances myocardial contractility more potently than AS” and the “Products … (Cys 149, Cys 153)” value (GAPDH) is given as “Internal disulfide; RSSR”. For the same compound, the “Products … (Cys 244)” value (GAPDH) was “Sulfinic acid”, the “Product at Cys 281 of GAPDH (peptide G269–K306)” value (GAPDH) was “sulfinic acid” and the “GAPDH enzyme activity after treatment” value (rabbit muscle GAPDH [2]) was 5 % of control. The “GAPDH enzyme activity restored after DTT incubation” value (rabbit muscle GAPDH [2]) was 12 % of control and the “Products … (Cys 46)” value (AhpC C165S) was “Sulfinic acid”.
